Assay outcomes (PubChem)
This is a sample that favours compounds with a hit; in the whole collection about 2% have one here.
rRNA inh HTS = inhibitors of bacterial rRNA selective over humanized ribosomes; E. coli WT GFP vs humanized-ribosome RFP mutants, fluorescence, 24 h; stronger effect = lower value; DMSO median 0, no signal -100; GFP signal change (wild-type ribosome), % (concentration not given with the values); hit rate 1.6% among 350,000; AID 720706;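 active = significant combined selectivity score with lowered wild-type GFP, culture density cut under 30%, mutant RFP and density less affected; inactive = any of these conditions unmet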
E-selectin induc = E-selectin induction on HUVECs. activation, % at 7.58 µM. hit rate 0.37% among 260,000. HUVEC E-selectin immunofluorescence imaging; normalized: neutral wells 0, TNF-alpha wells 100. P16581. AID 686992;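 active = mean E-selectin-positive cell signal at least 10% of the positive control, reached in at least 60% of replicates, without over 20% cell loss; inconclusive = no rule given, readout overlaps actives, possibly toxicity-flagged; inactive = the rest, including those meeting only one limit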
Target sequence (P16581 whole entry, looked up): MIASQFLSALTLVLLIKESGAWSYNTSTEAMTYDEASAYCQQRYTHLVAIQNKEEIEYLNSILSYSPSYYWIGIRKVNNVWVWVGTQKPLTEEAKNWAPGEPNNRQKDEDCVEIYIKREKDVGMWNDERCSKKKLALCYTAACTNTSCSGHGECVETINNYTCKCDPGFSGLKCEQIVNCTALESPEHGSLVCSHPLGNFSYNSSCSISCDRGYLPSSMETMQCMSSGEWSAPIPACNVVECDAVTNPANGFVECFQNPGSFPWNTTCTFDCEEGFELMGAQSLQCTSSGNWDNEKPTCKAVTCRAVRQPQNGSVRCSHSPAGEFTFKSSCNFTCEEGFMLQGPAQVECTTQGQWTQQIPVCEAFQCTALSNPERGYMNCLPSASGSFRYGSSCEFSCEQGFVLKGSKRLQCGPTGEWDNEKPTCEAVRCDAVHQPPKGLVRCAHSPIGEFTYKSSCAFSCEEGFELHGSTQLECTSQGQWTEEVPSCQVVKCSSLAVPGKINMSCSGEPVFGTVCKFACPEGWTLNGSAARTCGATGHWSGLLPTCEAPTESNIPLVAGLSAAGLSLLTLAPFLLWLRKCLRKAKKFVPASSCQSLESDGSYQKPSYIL
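Assay system: HUVEC, human umbilical vein endothelial cells / Amount: 3,000 HUVEC/well / Controls: TNF-alpha positive control, DMSO neutral control / Compound dosing: single concentration / Medium: EGM-2 over gelatin coat / Evaluation: percent E-selectin-positive cells / Signal: immunofluorescence imaging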
Xi reactivation = activators of X-chromosome reactivation in mouse fibroblasts; hit rate 0.055% among 360,000; XiGFP mouse fibroblasts, % GFP-positive cells imaging, 3 d; cells co-treated with 5-aza-dC sensitizer; scaled so ellipticine positive control = 100%; AID 743238; activation, % at 7.58 µM;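 active = mean normalized replicate activation at least 10% and every replicate at or above 10%; inconclusive = only one of the two criteria met; inactive = mean below 10% and not all replicates reach 10%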
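assay system = SV40-immortalized XiGFP fibroblast cells, line 68-5-11 | buffer or medium = DMEM plus 5-aza-dC sensitizer | doses = single-point pinned compound dosing | times = 3-day compound exposure, then 15 min fixation at room temperature | benchmarks = positive control ellipticine, 6 µM final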
PglD DTNB = PglD (C. jejuni) enzyme inhibition | purified PglD enzyme, DTNB colorimetric CoA detection | hit rate 0.098% among 360,000 | inhibition, % at 12.5 µM | AID 602405; in the data active = inhibition above about 16%, passing the limit was not always enough; inconclusive = no clear call, values can overlap the other calls
RAD54 branch = inhibitors of human RAD54 branch migration; AID 602329; inhibition, % at 10.4 µM; RAD54 Holliday junction branch migration, FAM/BHQ fluorescence; Q92698; hit rate 0.14% among 360,000;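 active = mean normalized replicate activity at least 40 and at least half of replicates scoring 40 or more; inconclusive = only one of the two criteria met; inactive = mean below 40 and under half of replicates reaching 40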;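 also: inhibitors cause a drop in the FAM fluorescence signal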
RAD52 inh = RAD52 (human) annealing inhibition | P43351 | recombinant RAD52 DNA annealing, FRET fluorescence | inhibition, % at 18.7 µM | hit rate 0.46% among 360,000;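 active = every replicate showing at least 50% inhibition; inconclusive = mean inhibition at least 50% but not in every replicate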
DNA binding = DNA binding artifact in Rad54 counter-screen | Acridine orange-DNA displacement, fluorescence polarization, 20 min | shares compounds with RAD54 branch | AC50, µM (series often up to 35 µM) | AID 651673 | hit rate 8% among 460;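 active = signal drop giving an AC50 within twice the top valid tested concentration of each sample, actives reach about 35 µM in these data; inactive = activity opposite to expected, plus the rest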;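 also: polarization loss reports compound binding to salmon sperm DNA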
PglD confirm = blocks Campylobacter jejuni PglD acetyltransferase activity. shares compounds with PglD DTNB. Purified C. jejuni PglD, DTNB absorbance 412 nm. inhibition, % at 20 µM. 320 tested, under 10 active;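 active = mean inhibition across replicates of at least 20% with every single replicate also at 20% or more; inconclusive = mean inhibition at least 20% but some replicate falls below 20%; inactive = mean inhibition under 20% and not all replicates reach it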;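 also: initial rate of CoA release by acetyl transfer from AcCoA to the UDP-4-amino sugar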
DNA binder FP = counter-screen for RAD52 inhibitors: DNA binding compounds; AC50, µM; hit rate 8% among 1,000; shares compounds with RAD52 inh; Salmon sperm DNA/acridine orange FP displacement;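 active = fitted half-maximal concentration for signal loss at or below twice the highest dose tested, in every separate run, actives reach about 64 µM in these data; inconclusive = runs disagree, or flat partial signal loss, or poor fit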
Numbers stand for hits; . = inactive; ? = inconclusive; / = no result given; ! = not confirmed by another sample.

SMILES | rRNA inh HTS | E-selectin induc | Xi reactivation | PglD DTNB | RAD54 branch | RAD52 inh | DNA binder FP | others
O=C1NC(=O)C2(CCCc3ccc(N(CCCl)CCCl)cc32)N1 (configuration not stated) | . | . | . | . | . | . | /
CC(C)N1CCN(Cc2cccc3c2OCO3)CC1CCO (configuration not stated) | . | . | . | 21.3 | . | . | / | PglD confirm=.
CCNCCNc1ccc([N+](=O)[O-])c2cccnc12 | . | . | . | . | 55.9 | . | / | DNA binding=.
Cc1[nH]c2ccc(OCc3ccccc3)cc2c1CCN | . | . | . | . | . | . | /
COc1ccc(CC2=NCCc3cc(OC)c(OC)cc32)cc1OC | / | . | . | . | . | 57.0 | .
COC(=O)[C@H]1[C@H](CO)[C@H]2Cn3c(ccc(-c4ccccc4)c3=O)[C@@H]1N2CC1CCCCC1 | . | . | . | . | . | . | /
COc1ccc(-c2ccc([C@@H]3[C@H](CO)N4CCCCN(C(=O)Cc5ccccc5)C[C@@H]34)cc2)cc1 | . | . | . | . | . | . | /
CC(Cc1ccccc1)NCC(=O)Nc1cc(N(C)C)nc2ccccc12 (configuration not stated) | . | . | . | . | ? | . | / | DNA binding=.
COC(=O)[C@H]1[C@H](CO)[C@H]2Cn3c(ccc(-c4ccc(F)cc4)c3=O)[C@@H]1N2C(C)=O | . | . | . | . | . | . | /
CN1CCN(c2cccc3c2C(=O)c2ccccc2C3=O)CC1 | . | . | . | . | 78.9 | . | /
CN1CCC(n2nccc2N)CC1 | / | / | / | . | . | / | /
Nc1ccc(CC(N)c2csc(Nc3ncccn3)n2)cc1 (configuration not stated) | . | . | . | . | . | 86.8 | .
CN1CCN(c2ccc(Cl)cc2N)CC1 | . | / | . | / | / | . | /
CN1CCN(c2ccc(N)cc2Cl)CC1 | . | / | . | / | / | 85.3 | 39µM
Cc1c(P(=S)(c2ccccc2)c2ccccc2)[n+]2ccccc2n1C | . | . | . | . | . | 97.2! | .
CN1CCN(c2ccc3c(c2)S(=O)(=O)c2ccccc2C3=O)CC1 | . | . | . | . | . | . | /
COC(=O)[C@H]1[C@H](CO)[C@H]2Cn3c(cccc3=O)[C@@H]1N2CCc1ccccc1 | . | . | . | . | . | . | /
CC(=O)C1CCC2C3CCC4CC(O)CCC4(C)C3CCC12C (configuration not stated) | / | . | . | . | . | . | /
Cc1ccc(-c2nc(N(C)C3CCN(C)CC3)c3ccccc3n2)cc1 | / | / | / | . | 96.5 | / | / | DNA binding=.
O=C(O)[C@@H]1[C@@H](CO)[C@@H]2Cn3c(ccc(C4=CCCC4)c3=O)[C@H]1N2C(=O)Cc1ccccn1 | . | . | . | . | . | . | /
CC[C@]12CCN(CC3(O)CC3)C(Cc3ccc(O)cc31)C2(C)C | . | / | / | / | / | . | /
O=C(O)[C@H]1[C@H](CO)[C@H]2Cn3c(ccc(-c4ccc(F)cc4)c3=O)[C@@H]1N2CC1CCCCC1 | . | . | . | . | . | . | /
O=C(Cc1ccccn1)N1CCCCN2[C@H](CO)[C@H](c3ccc(C#Cc4ccccc4)cc3)[C@H]2C1 | . | . | . | . | . | . | /
NC(N)=Nc1ccc2[nH]c3c(c2c1)C[C@@]1(O)[C@H]2Cc4ccc(O)c5c4[C@@]1(CCN2CC1CC1)C3O5 (some centres not stated) | . | / | / | . | . | 52.8 | .
Nc1ccc(C2(c3ccc(N)cc3)CN3CCC2CC3)cc1 | / | / | / | . | 96.2 | / | / | DNA binding=.
SMILES | rRNA inh HTS | E-selectin induc | Xi reactivation | PglD DTNB | RAD54 branch | RAD52 inh | DNA binder FP | others
CCN(CCCl)c1cc(CN(C)C)cc(NC(=O)c2ccc(C(=O)Nc3cc(CN(C)C)cc(N(CC)CCCl)c3)cc2)c1 | . | . | . | / | / | 105.0 | ?
Nc1ccnn1C1CCNCC1 | / | / | / | . | 93.1 | / | / | DNA binding=.
O=C(NC1CN2CCC1CC2)c1cc(Cl)c([N+](=O)[O-])c2nc[nH]c12 (configuration not stated) | / | . | . | . | 56.1 | / | / | DNA binding=.
COc1cc2c(cc1OC)-c1c(OC)c(OC)cc3c1[C@H](C2)N(C)CC3 | . | / | . | . | 91.1 | 75.6 | .
Cn1cc[n+](C)c1P(=S)(c1ccccc1)c1ccccc1 | . | / | . | . | . | . | /
Cc1ccc2c(C)c3ccc4ccccc4c3c[n+]2c1 | . | . | . | / | / | 93.5 | 13.5µM
O=C(O)[C@H]1[C@H](CO)[C@H]2Cn3c(ccc(-c4ccncc4)c3=O)[C@@H]1N2C(=O)C1CCCCC1 | . | . | . | . | . | . | /
COc1cc2c(ccc3c4cc(OC)c(OC)cc4c[n+](C)c23)cc1O | . | . | . | / | / | 97.5 | 20.9µM
COC(=O)[C@@H]1[C@@H](CO)[C@@H]2Cn3c(ccc(-c4cccnc4)c3=O)[C@H]1N2S(=O)(=O)c1ccccc1F | . | . | . | . | . | . | /
CC(Cc1ccccc1)NCc1ccccc1O (configuration not stated) | . | . | . | . | . | . | /
COC(=O)[C@@H]1[C@@H](CO)[C@@H]2Cn3c(ccc(-c4cncnc4)c3=O)[C@H]1N2S(=O)(=O)c1ccccc1C | . | . | . | . | . | . | /
CCN(CC)P(=O)(Oc1ccccc1)Oc1ccccc1 | -31.6 | . | . | . | . | . | /
NC1(C(=O)O)CCCc2ccc(N(CCCl)CCCl)cc21 (configuration not stated) | . | . | . | . | . | 61.3 | .
NC(Cc1ccc(F)cc1)c1csc(Nc2ncccn2)n1 (configuration not stated) | . | . | . | . | . | . | /
Clc1ccccc1CN1CCNCC1 | . | . | . | 22.4 | . | . | / | PglD confirm=.
C[C@]12CCC3C(CC[C@H]4C[C@@H](O)CC[C@]34C)C1CC[C@@H]2OC(=O)[C@H](N)CCCCN (some centres not stated) | / | / | . | . | 65.5 | 97.0 | .
CC(=O)N1C[C@@H]2C(c3ccc(Br)cc3)[C@H](C1)N2CC1CC1 (some centres not stated) | . | / | . | / | / | / | /
CN1CCC(N(C)c2ncnc3ccc(Br)cc23)CC1 | / | / | / | . | . | / | /
NC(N)=N/N=C/c1ccc(N(c2ccccc2)c2ccccc2)cc1 | . | . | . | . | . | 88.7 | .
Cc1[nH]c2ccc(O)cc2c1CCN | / | . | . | . | . | 80.9 | .
CC(C)N1CCN(Cc2cc3c(cc2Cl)OCO3)CC1CCO (configuration not stated) | . | . | . | . | . | . | /
